This is an account of results in ChEMBL document CHEMBL2413060, “Synthesis, biological evaluation and molecular docking studies of some pyrimidine derivatives” (2013).

In brackets after ≈: the same amount, converted by molar mass.

Holding throughout (type): functional
Assay [1] deals with Pseudomonas aeruginosa. Put plainly: Antibacterial activity against Pseudomonas aeruginosa ATCC 9027 assessed as diameter of inhibition zone at 1 mg/ml after 24 hrs by cup diffusion method (reference value: 16 mm). The following applies: ATCC 9027, 24 h, read-out: DIZ.
Assay [2] deals with Candida albicans. Put plainly: Antifungal activity against Candida albicans ATCC 2091 assessed as diameter of inhibition zone at 1 mg/ml after 48 hrs by cup diffusion method (reference value: 22 mm). The settings on record: ATCC 2091, 48 h, read-out: DIZ.
The test system of assay [3] is UACC-257. Put plainly: Cytotoxicity against human UACC257 cells assessed as growth inhibition at 10 uM. The following applies: read-out: GI. The procedure, abridged: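 Single-dose screen in a sixty-cell human tumour line panel; percent growth of treated cells relative to untreated was read and reported as percentage growth inhibition, shown as a mean graph. Compounds meeting the threshold inhibition criteria went on to five-dose testing.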

The subject of assay [4] is Staphylococcus aureus. The assay can be described thus: Antibacterial activity against Staphylococcus aureus ATCC 6538P assessed as diameter of inhibition zone at 1 mg/ml after 24 hrs by cup diffusion method (reference value: 15 mm). The settings on record: read-out: DIZ.
The test system of assay [5] is Shigella flexneri. Put plainly: Antibacterial activity against Shigella flexneri ATCC 15391 assessed as diameter of inhibition zone at 1 mg/ml after 24 hrs by cup diffusion method (reference value: 17 mm). The settings on record: ATCC 15391, 24 h, read-out: DIZ.
The subject of assay [6] is OVCAR-8. The assay can be described thus: Cytotoxicity against human OVCAR8 cells assessed as growth inhibition at 10 uM. The following applies: read-out: GI. The procedure, abridged:
(§1)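 Single-dose screen on human tumour cell lines. Growth of treated cells is expressed as percent of untreated growth, plotted as a mean graph, and reported as percent growth inhibition.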

The test system of assay [7] is Candida albicans. Put plainly: Antifungal activity against Candida albicans ATCC 2091 after 48 hrs by two-fold serial dilution method. The following applies: ATCC 2091, 48 h. The procedure, abridged:
(§2)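 Two-fold serial broth dilution in sterile nutrient broth at 500, 250, 125, 62.5, 31.25, 15.63, 7.82 and 3.91 µg/ml, with dimethylformamide ≤2.5%. Organisms were pre-grown 24 h in broth, and 0.1 ml inoculum was added per 5 ml tube. Tubes were incubated at 37°C, 24 h for bacteria and 48 h for fungi. MIC was taken as the lowest concentration giving no turbidity.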

Assay [8] concerns Pseudomonas aeruginosa. The assay can be described thus: Antibacterial activity against Pseudomonas aeruginosa ATCC 9027 after 24 hrs by two-fold serial dilution method. The settings on record: ATCC 9027, 24 h. The procedure, abridged: as §2
Assay [9] concerns Candida albicans. The assay can be described thus: Antifungal activity against Candida albicans ATCC 2091 after 48 hrs by two-fold serial dilution method relative to clotrimazole.
For assay [10], the system named is Shigella flexneri. Put plainly: Antibacterial activity against Shigella flexneri ATCC 15391 after 24 hrs by two-fold serial dilution method. The following applies: ATCC 15391, 24 h. The procedure, abridged:
as §2

In assay [11] the test system is HOP-92. Put plainly: Cytotoxicity against human HOP92 cells assessed as growth inhibition at 10 uM. The settings on record: read-out: GI.
In assay [12] the test system is Staphylococcus aureus. Put plainly: Antibacterial activity against Staphylococcus aureus ATCC 6538P after 24 hrs by two-fold serial dilution method. In a few lines:
as §2

Assay [13] concerns Shigella flexneri. The assay can be described thus: Antibacterial activity against Shigella flexneri ATCC 15391 after 24 hrs by two-fold serial dilution method relative to ofloxacin.
The subject of assay [14] is Pseudomonas aeruginosa. The assay can be described thus: Antibacterial activity against Pseudomonas aeruginosa ATCC 9027 after 24 hrs by two-fold serial dilution method relative to ofloxacin.
Assay [15] concerns HOP-62. Put plainly: Cytotoxicity against human HOP62 cells assessed as growth inhibition at 10 uM. The following applies: read-out: GI.
In assay [16] the test system is HCC 2998. Put plainly: Cytotoxicity against human HCC2998 cells assessed as growth inhibition at 10 uM. The settings on record: read-out: GI.
Assay [17] concerns NCI/ADR-RES. The assay can be described thus: Cytotoxicity against human NCI/ADR-RES cells assessed as growth inhibition at 10 uM. The following applies: read-out: GI. The procedure, abridged: as §1
Assay [18] has as its system M14. Put plainly: Cytotoxicity against human M14 cells assessed as growth inhibition at 10 uM. The settings on record: read-out: GI.
Assay [19] relates to SK-MEL-2. The assay can be described thus: Cytotoxicity against human SK-MEL-2 cells assessed as growth inhibition at 10 uM. The settings on record: read-out: GI. In a few lines:
as §1

Turning to `Cn1c(N2CCOCC2)nc(-c2ccco2)c(C#N)c1=O`, the zone of inhibition at 1000 µg/mL in [1] turned out to be 17 mm; in assay [2], 22 mm; in assay [4], 15 mm; in assay [5], 17 mm. Moreover, the figures for the inhibition of growth at 10 µM in [3] and in assay [6] were 69.8% and 47.1%, respectively.
As to `CCOC(=O)CC(=N)N(NC(=O)CC#N)c1nc(-c2ccccc2)c(C#N)c(=O)n1C`, the MIC in assay [7] and in [8] was 125 µg/mL (≈ 297 µM) in each case. Besides, the Activity in assay [9] is on record as 60%.
As for `N#Cc1c(Cl)nc(SCC2CO2)nc1-c1ccccc1` (centres undefined), in [10], the MIC was found to be 125 µg/mL (≈ 411 µM). Besides, the zone of inhibition at 1000 µg/mL in assay [1] worked out at 16 mm; in assay [2], 22 mm; in assay [4] it was 15 mm; in [5] it was 22 mm. For the same compound, the results for the inhibition of growth at 10 µM in assay [3] and in [6] were 60.1% and 48.4%, respectively.
As to `N#Cc1c(-c2ccco2)nc(SCC(O)CN2CCOCC2)nc1N1CCOCC1` (centres undefined), the zone of inhibition at 1000 µg/mL in [1] was determined as 18 mm; in assay [2], 25 mm; in [4], 15 mm; in [5], 17 mm. Also, the MIC in assay [7] and in assay [8] was 125 µg/mL (≈ 290 µM) throughout. In addition, the Activity in [9] amounted to 60%.
On to `N#Cc1c(-c2ccccc2)nc(SCC2CO2)[nH]c1=O` (centres undefined), for which the MIC in [10] came out at 125 µg/mL (≈ 438 µM). Besides, the zone of inhibition at 1000 µg/mL in [1] was 16 mm; in [2] it was 22 mm; in [4], 15 mm; in assay [5], 22 mm. Also, the inhibition of growth at 10 µM in assay [11] came to 41.5%.
Consider `N#Cc1c(-c2ccco2)nc(SCC2CO2)[nH]c1=O` (centres undefined), for which the MIC in assay [10], in [12], in [7] and in assay [8] was 125 µg/mL (≈ 454 µM) throughout. The zone of inhibition at 1000 µg/mL amounted to 18 mm in [1], 25 mm in [2], 18 mm in assay [4] and 24 mm in assay [5]. The Activity is given as 60% in [13], 62% in [9] and 50% in assay [14].
With `N#Cc1c(Cl)nc(=S)[nH]c1-c1ccccc1`, the MIC in assay [10] and in assay [8] was 125 µg/mL (≈ 505 µM) each time. For the same compound, the zone of inhibition at 1000 µg/mL was 18 mm in assay [1], 22 mm in [2], 15 mm in [4] and 22 mm in assay [5]. In addition, the inhibition of growth at 10 µM in assay [11] was found to be 48.5%; in [15], 47.4%.
Turning to `N#Cc1c(Cl)nc(=S)[nH]c1-c1ccco1`, the zone of inhibition at 1000 µg/mL in assay [1] amounted to 18 mm; in [2], 22 mm; in [4], 15 mm; in [5], 17 mm. The compound also came in with an MIC in assay [8] of 62.5 µg/mL (≈ 263 µM). Besides, the inhibition of growth at 10 µM in assay [15] turned out to be 49.6%.
Take `N#Cc1c(N2CCCCC2)nc(=S)[nH]c1-c1ccc([N+](=O)[O-])cc1`: 125 µg/mL (≈ 366 µM) was the least that counted as inhibitory in assay [10] (MIC). The zone of inhibition at 1000 µg/mL was found to be 17 mm in assay [1], 22 mm in assay [2], 15 mm in assay [4] and 23 mm in assay [5]. The Activity in [13] and in assay [14] was 60% each time.
In [12], `N#Cc1c(N2CCCCC2)nc(=S)[nH]c1-c1ccco1` came in with an MIC of 125 µg/mL (≈ 437 µM). Also, the zone of inhibition at 1000 µg/mL in assay [1] was 16 mm; in assay [2] it was 22 mm; in assay [4], 18 mm; in [5], 17 mm.
As for `N#Cc1c(N2CCN(Cc3ccccc3)CC2)nc(=S)[nH]c1-c1ccccc1`, the MIC in assay [10] and in assay [8] was 125 µg/mL (≈ 323 µM) each time. The zone of inhibition at 1000 µg/mL was 18 mm in assay [1], 22 mm in assay [2], 15 mm in assay [4] and 20 mm in [5]. Further, the Activity in assay [13] and in [14] was 60% in each case.
For `N#Cc1c(N2CCN(Cc3ccccc3)CC2)nc(=S)[nH]c1-c1ccc([N+](=O)[O-])cc1`, in assay [16], the inhibition of growth at 10 µM was determined as 71.8%. For the same compound, the zone of inhibition at 1000 µg/mL in [1] amounted to 16 mm; in assay [2] it was 22 mm; in assay [4], 15 mm; in assay [5] it was 17 mm.
Regarding `N#Cc1c(N2CCN(Cc3ccccc3)CC2)nc(=S)[nH]c1-c1ccco1`, the MIC in [12] was 3.91 µg/mL (≈ 10.4 µM); in [7] it was 125 µg/mL (≈ 331 µM); in assay [8], 125 µg/mL (≈ 331 µM). The zone of inhibition at 1000 µg/mL in assay [1] was 20 mm; in assay [2] it was 29 mm; in assay [4] it was 18 mm; in [5] it was 17 mm. In addition, the Activity in [9] was determined as 75%.
Take `CCN(CC)CCSc1nc(-c2ccccc2)c(C#N)c(=O)[nH]1`: the inhibition of growth at 10 µM came out at 107% in assay [16] and 42% in [17]. Besides, the MIC came to 125 µg/mL (≈ 381 µM) in assay [10], 3.91 µg/mL (≈ 11.9 µM) in [12], 125 µg/mL (≈ 381 µM) in assay [7] and 125 µg/mL (≈ 381 µM) in assay [8]. Also, the zone of inhibition at 1000 µg/mL in assay [1] stood at 18 mm; in assay [2], 25 mm; in assay [4] it was 18 mm; in assay [5] it was 21 mm. The Activity came to 60% in assay [13], 62% in [9] and 50% in [14].
As for `N#Cc1c(-c2ccccc2)nc(SCC(=O)Nc2ccc(Cl)cc2)[nH]c1=O`, the inhibition of growth at 10 µM stood at 84.4% in [16] and 45% in assay [18]. Besides, the minimum inhibitory concentration (MIC) in assay [12] came out at 3.91 µg/mL (≈ 9.85 µM); in [7], 125 µg/mL (≈ 315 µM); in [8], 125 µg/mL (≈ 315 µM). For the same compound, the zone of inhibition at 1000 µg/mL in [1] turned out to be 22 mm; in [2], 30 mm; in [4], 20 mm; in [5] it was 17 mm. For the same compound, in assay [9], the Activity is 75%.
Compound `Cn1c(N2CCCCC2)nc(-c2ccccc2)c(C#N)c1=O` returned an MIC in [10] of 125 µg/mL (≈ 425 µM). The values for the inhibition of growth at 10 µM in assay [19], in assay [3] and in [6] were 69.8%, 71.9% and 42.4%, respectively. The zone of inhibition at 1000 µg/mL in assay [1] is 17 mm; in assay [2] it was 22 mm; in assay [4], 15 mm; in [5], 24 mm.
As for `Cn1c(N2CCCCC2)nc(-c2ccco2)c(C#N)c1=O`, the inhibition of growth at 10 µM in assay [19] came to 70.7%. Besides, the zone of inhibition at 1000 µg/mL amounted to 16 mm in [1], 22 mm in assay [2], 15 mm in [4] and 19 mm in assay [5].
`CC1(C)S[C@@H]2[C@H](NC(=O)[C@H](N)c3ccccc3)C(=O)N2[C@H]1C(=O)O` [AMPICILLIN] registered an MIC in [12] of 3.91 µg/mL (≈ 11.2 µM). Also, the results for the zone of inhibition at 1000 µg/mL in [1], in [4] and in assay [5] were 16 mm, 41 mm and 22 mm, respectively.
`Clc1ccccc1C(c1ccccc1)(c1ccccc1)n1ccnc1` [CLOTRIMAZOLE]: the zone of inhibition at 1000 µg/mL in [2] was 40 mm. Also, the MIC in assay [7] is 12.5 µg/mL (≈ 36.2 µM).

As a reminder, the MIC is the lowest concentration that inhibits growth of the organism. Read a low MIC as greater potency.
